Here are results for 5 compounds from ChEMBL document CHEMBL1124174, “Substituted benzamides. 1. Potential nondopaminergic antagonists of chemotherapy-induced nausea and emesis” (J Med Chem, 1988).

As usually defined, the ED50 is the dose at which the effect has come halfway, by size or by number of responders. A high value points to weaker potency. The IC50 is the concentration needed to halve the response being measured. Low readings indicate greater potency, high ones weaker potency.

A value given as a limit tells only on which side of the number the result lay.

Assay [1] concerns Canis familiaris. The assay can be described thus: In vivo antagonism of cisplatin-induced emesis in dog measured as emetic episodes, twice the dose of 1 mg/kg in 2 dogs. The assay is classed as functional, Canis lupus familiaris. The procedure, abridged:
(§1)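 Nonfasted mature male or female beagles were dosed sc twice, 30 min before and 120 min after cisplatin (3 mg/kg iv; 3 mg/mL in warm 0.9% saline, used immediately). Emesis was observed up to 5 h; events within 2 min counted as one episode. Results were given as mean emetic episodes and % protection versus a dynamic control (historical and concurrent saline means pooled). t test versus saline.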

Assay [2] addresses D(2) dopamine receptor (Rattus norvegicus) (UniProt P61169). The assay can be described thus: In vivo antagonism activity against D2 receptor was measured as stereotypy in rat when administered subcutaneously. The assay is classed as functional, organism-based. The procedure, abridged:
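Male Long Evans rats (275 g) were dosed sc in dilute aqueous HCl (pH 4.5-5.5) 30 min before apomorphine (1 mg/kg sc).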

Assay [3] deals with Mustela putorius furo. As to the kind of experiment: In vivo antagonism of cisplatin-induced emesis in ferret measured as percentage protection for twice the dose of 3 mg/kg and in 2 ferrets. The assay is classed as functional. The gist of the method:
(§2)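 Nonfasted castrated male Fitch ferrets (1–1.5 kg) had jugular catheters implanted ≥48 h earlier under anesthesia. Compounds or saline were given iv twice, 5 min before and 90 min after cisplatin (12 mg/kg iv; 12 mg/mL in warm 0.9% saline). Emesis was observed up to 4 h; events within 1 min counted as one episode. Results were given as mean emetic episodes and % protection versus a pooled historical/concurrent control. t test versus saline.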

Assay [4] concerns Mustela putorius furo. As to the kind of experiment: In vivo antagonism of cisplatin-induced emesis in ferret measured as emetic episodes, twice the dose of 3 mg/kg and in 2 ferrets. The assay is classed as functional. The gist of the method: as §2
The test system of assay [5] is Canis familiaris. The assay can be described thus: In vivo antagonism of cisplatin-induced emesis in dog measured as percentage protection for twice the dose of 1 mg/kg in 2 dogs. The assay is classed as functional, Canis lupus familiaris. The procedure, abridged: as §1
Assay [6] deals with D(2) dopamine receptor (Rattus norvegicus) (UniProt P61169). The assay can be described thus: In vivo antagonistic activity against dopamine D2 receptor was measured as catalepsy in rat when administered subcutaneously. The assay is classed as functional, organism-based. The procedure, abridged: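 Male Long Evans rats (275 g) received graded sc doses in dilute aqueous HCl (pH 4.5-5.5). They were observed 180 min for catalepsy, scored when the animal stayed stationary ≥15 s on a four-cork template.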
D(2) dopamine receptor (Rattus norvegicus), sequence (P61169 whole entry): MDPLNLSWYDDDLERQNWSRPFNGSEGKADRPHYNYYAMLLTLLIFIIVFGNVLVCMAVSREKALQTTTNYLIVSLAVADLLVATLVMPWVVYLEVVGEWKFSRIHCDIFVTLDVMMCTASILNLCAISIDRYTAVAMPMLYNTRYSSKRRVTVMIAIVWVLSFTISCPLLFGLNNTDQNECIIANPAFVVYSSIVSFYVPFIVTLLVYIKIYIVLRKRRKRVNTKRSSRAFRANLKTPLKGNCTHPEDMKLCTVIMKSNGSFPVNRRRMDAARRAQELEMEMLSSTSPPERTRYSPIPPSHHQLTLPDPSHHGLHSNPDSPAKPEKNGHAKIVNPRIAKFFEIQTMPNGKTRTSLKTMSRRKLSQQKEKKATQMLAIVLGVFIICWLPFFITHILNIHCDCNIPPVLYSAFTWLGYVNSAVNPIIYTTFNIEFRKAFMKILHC

Assay [7] has as its target D(2) dopamine receptor (Rattus norvegicus, UniProt P61169). The assay can be described thus: In vitro antagonistic activity against Dopamine receptor D2 was evaluated for the inhibition of [3H]spiperone binding. The procedure, abridged:
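Rat striatal membranes were prepared by differential centrifugation in 50 mM Tris pH 7.4 at 4 °C. Membrane protein (10 mg) was incubated 15 min at 37 °C with 0.1 nM [3H]spiperone and varying competitor concentrations. Buffer: 50 mM Tris HCl pH 7.5, 0.1% ascorbic acid, pargyline, 120 mM NaCl, 5 mM KCl, 2 mM CaCl2, 1 mM MgCl2. (+)-Butaclamol defined nonspecific binding. Bound ligand was collected by filtration and scintillation counted. IC50 by log-logit regression.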

For assay [8], the target named is D(2) dopamine receptor (Canis lupus familiaris) (UniProt Q9GJU1). As to the kind of experiment: In vivo antagonism activity against dopamine D2 receptor was measured as emesis in dog when administered subcutaneously. The assay is classed as functional, organism-based.
D(2) dopamine receptor (Canis lupus familiaris), sequence (Q9GJU1 whole entry): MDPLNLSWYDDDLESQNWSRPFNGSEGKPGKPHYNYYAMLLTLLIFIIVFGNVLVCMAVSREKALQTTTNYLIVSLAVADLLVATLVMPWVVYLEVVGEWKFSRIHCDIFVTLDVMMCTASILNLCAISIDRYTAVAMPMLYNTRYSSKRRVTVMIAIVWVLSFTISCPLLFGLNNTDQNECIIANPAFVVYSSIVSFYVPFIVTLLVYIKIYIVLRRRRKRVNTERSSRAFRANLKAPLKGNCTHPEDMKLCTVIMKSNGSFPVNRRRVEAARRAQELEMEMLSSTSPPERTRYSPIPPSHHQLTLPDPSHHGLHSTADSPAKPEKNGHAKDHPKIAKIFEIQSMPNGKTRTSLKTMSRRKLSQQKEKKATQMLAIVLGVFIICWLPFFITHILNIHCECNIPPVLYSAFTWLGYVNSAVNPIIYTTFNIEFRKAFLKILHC
For assay [9], the system named is Canis familiaris. The assay can be described thus: In vivo antagonism of cisplatin-induced emesis in dog measured as emetic episodes, twice the dose of 3 mg/kg in 2 dogs. The assay is classed as functional, Canis lupus familiaris. The procedure, abridged:
as §1

For assay [10], the system named is Canis familiaris. As to the kind of experiment: In vivo antagonism of cisplatin-induced emesis in dog measured as percentage protection for twice the dose of 3 mg/kg in 2 dogs. The assay is classed as functional, Canis lupus familiaris. The procedure, abridged: as §1
In assay [11] the test system is Mustela putorius furo. The assay can be described thus: In vivo antagonism of cisplatin-induced emesis in ferret measured as emetic episodes, twice the dose of 3 mg/kg and in 3 ferrets. The assay is classed as functional. The procedure, abridged: as §2
The subject of assay [12] is Canis familiaris. The assay can be described thus: In vivo antagonism of cisplatin-induced emesis in dog measured as emetic episodes, twice the dose of 6 mg/kg in 2 dogs. The assay is classed as functional, Canis lupus familiaris. The procedure, abridged:
as §1

For assay [13], the system named is Mustela putorius furo. As to the kind of experiment: In vivo antagonism of cisplatin-induced emesis in ferret measured as percentage protection for twice the dose of 3 mg/kg and in 3 ferrets. The assay is classed as functional. The gist of the method: as §2
In assay [14] the test system is Mustela putorius furo. As to the kind of experiment: In vivo antagonism of cisplatin-induced emesis in ferret measured as emetic episodes, twice the dose of 1 mg/kg and in 3 ferrets. The assay is classed as functional. The gist of the method:
as §2

Assay [15] has as its system Canis familiaris. The assay can be described thus: In vivo antagonism of cisplatin-induced emesis in dog measured as percentage protection for twice the dose of 6 mg/kg in 2 dogs. The assay is classed as functional, Canis lupus familiaris. The gist of the method:
as §1

The test system of assay [16] is Mustela putorius furo. The assay can be described thus: In vivo antagonism of cisplatin-induced emesis in ferret measured as percentage protection for twice the dose of 31 mg/kg and in 3 ferrets. The assay is classed as functional. The settings on record: dose 1 mg/kg; in the assay text read “1 mg/kg” for “31 mg/kg”. The gist of the method:
as §2

Assay [17] has as its system Canis familiaris. The assay can be described thus: In vivo antagonism of cisplatin-induced emesis in dog measured as emetic episodes, twice the dose of 6 mg/kg in 3 dogs. The assay is classed as functional, Canis lupus familiaris. The procedure, abridged:
(§3)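 Nonfasted mature male or female beagles received test compound or saline sc twice, 30 min before and 120 min after cisplatin (3 mg/kg iv; 3 mg/mL in warm 0.9% saline, used at once). Emesis observed up to 5 h. Emetic episode = expulsion of stomach content; events within 2 min counted as one. Protection calculated against a dynamic control (historical mean pooled with concurrent saline control).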

The test system of assay [18] is Canis familiaris. As to the kind of experiment: In vivo antagonism of cisplatin-induced emesis in dog measured as percentage protection for twice the dose of 6 mg/kg in 3 dogs. The assay is classed as functional, Canis lupus familiaris. The procedure, abridged: as §3
Assay [19] deals with Canis familiaris. The assay can be described thus: In viov antagonism of cisplatin-induced emesis in dog measured as percentage protection for twice the dose of 1 mg/kg in 2 dogs. The assay is classed as functional, Canis lupus familiaris. The gist of the method: as §1
Assay [20] relates to Mustela putorius furo. As to the kind of experiment: In vivo antagonism of cisplatin-induced emesis in ferret measured as percentage protection for twice the dose of 1 mg/kg and in 3 ferrets. The assay is classed as functional. The gist of the method:
as §2

Assay [21] has as its system Canis familiaris. The assay can be described thus: In vivo antagonism of cisplatin-induced emesis in dog measured as percentage protection for twice the dose of 0.3 mg/kg in 2 dogs. The assay is classed as functional, Canis lupus familiaris. The settings on record: 0.3 mg/kg. The procedure, abridged: as §1
Assay [22] has as its system Canis familiaris. As to the kind of experiment: In vivo antagonism of cisplatin-induced emesis in dog measured as percentage protection for twice the dose of 0.1 mg/kg in 2 dogs. The assay is classed as functional, Canis lupus familiaris. The procedure, abridged: as §1
Assay [23] concerns Mustela putorius furo. As to the kind of experiment: In vivo antagonism of cisplatin-induced emesis in ferret measured as emetic episodes, twice the dose of 0.3 mg/kg and in 3 ferrets. The assay is classed as functional. The settings on record: 0.3 mg/kg. The procedure, abridged:
as §2

For assay [24], the system named is Canis familiaris. As to the kind of experiment: In vivo antagonism of cisplatin-induced emesis in dog measured as emetic episodes, twice the dose of 0.3 mg/kg in 2 dogs. The conditions noted are these: 0.3 mg/kg. The assay is classed as functional, Canis lupus familiaris. The gist of the method:
as §1

Assay [25] concerns Canis familiaris. As to the kind of experiment: In vivo antagonism of cisplatin-induced emesis in dog measured as emetic episodes, twice the dose of 0.1 mg/kg in 2 dogs. The assay is classed as functional, Canis lupus familiaris. The gist of the method:
as §1

The subject of assay [26] is Mustela putorius furo. As to the kind of experiment: In vivo antagonism of cisplatin-induced emesis in ferret measured as percentage protection for twice the dose of 0.3 mg/kg and in 3 ferrets. The assay is classed as functional. The conditions noted are these: 0.3 mg/kg. The procedure, abridged:
as §2

In assay [27] the test system is Mustela putorius furo. As to the kind of experiment: in vivo antagonism of cisplatin-induced emesis in ferret measured as emetic episodes, twice the dose of 3 mg/kg and in 3 ferrets. The assay is classed as functional. The procedure, abridged:
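Nonfasted castrated male Fitch ferrets (1–1.5 kg) carried jugular vein catheters implanted at least 48 h earlier under general anesthesia. Test compound or saline was given iv twice, 5 min before and 90 min after cisplatin (12 mg/kg iv; 12 mg/mL in warm saline). Emesis was watched for 4 h, with events within 1 min counted as one episode. % protection is relative to a pooled historical-plus-concurrent control, with t test versus saline.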

The test system of assay [28] is Mustela putorius furo. As to the kind of experiment: In vivo antagonism of cisplatin-induced emesis in ferret measured as emetic episodes, twice the dose of mg/kg and in 3 ferrets. The assay is classed as functional. The gist of the method:
as §2

D(2) dopamine receptor, sequence (P61169 whole entry): as the sequence (P61169 whole entry) above

As to `CCN(CC)CCNC(=O)c1cc(Cl)c(N)cc1OCOCCOC`, the Emetic episodes in assay [1] is on record as 3.5; in assay [4], 0. For the same compound, the ED50 in [2] is above 40 mg/kg; in [6], above 40 mg/kg; in assay [8], above 3 mg/kg. Also, the values for the Protection in [3] and in assay [5] were 100% and 72%, respectively. Moreover, the IC50 in assay [7] is above 1000 nM.

Turning to `C#CCOc1cc(N)c(Cl)cc1C(=O)NCCN(CC)CC`, the Emetic episodes in assay [9] worked out at 3.5; in [11], 3.3; in [12], 2; in [14] it was 4.3. Moreover, the median effective dose (ED50) in assay [2] was above 40 mg/kg; in assay [6] it was above 40 mg/kg; in [8] it was above 1 mg/kg. Further, the Protection was found to be 72% in assay [10], 50% in assay [13], 73% in [15] and 40% in assay [16]. The 50% inhibitory concentration (IC50) in [7] is above 1000 nM.

Consider `O=c1[nH]c2ccccc2n1CCCN1CCC(n2c(=O)[nH]c3cc(Cl)ccc32)CC1` [DOMPERIDONE], for which the results for the ED50 in [2], in assay [6] and in [8] were above 40 mg/kg, above 40 mg/kg and 0.08 mg/kg, respectively. Moreover, the Emetic episodes is listed as 3.3 in assay [11] and 9.7 in [17]. Besides, the Protection turned out to be 50% in [13] and 30% in assay [18].

On to `CCN(CC)CCNC(=O)c1cc(Cl)c(N)cc1OC(C)C(C)O` (stereo in doubt; 8g), for which the Emetic episodes in [1] was found to be 0; in assay [11] (3 mg/kg), 1; in assay [23], 0.7; in assay [24], 0; in assay [14] (1 mg/kg) it was 1.3; in [25], 4. Besides, the Protection worked out at 100% in assay [19]; 82% in assay [20] (1 mg/kg); 100% in [21]; 62% in assay [22]; 86% in [13] (3 mg/kg); 49% in [26]. Besides, the IC50 in [7] was above 1000 nM.

Turning to `CCN(CC)CCNC(=O)c1cc(Cl)c(N)cc1OCC(C)OC` (stereo not drawn), the ED50 is above 40 mg/kg in assay [2], above 40 mg/kg in assay [6] and above 3 mg/kg in [8]. Also, the Emetic episodes in assay [27] amounted to 1; in [28], 3. Besides, the Protection in assay [20] came out at 57%; in assay [13], 86%. The IC50 in assay [7] was above 1000 nM.
